Laboratory results reported in ChEMBL document CHEMBL5370536, “Design, synthesis, and biological activity of dual monoamine oxidase A and heat shock protein 90 inhibitors, N-Methylpropargylamine-conjugated 4-isopropylresorcinol for glioblastoma” (Eur J Med Chem, 2023).
pIC50: −log10 of the molar value. Calls of active or inactive are those of the source. No cut-off for these calls is given here.

Key:
SNB-19 = assay: Growth inhibition of human SNB-19 cells incubated for 48 hrs by SRB assay; format: functional
Procedure, shortened: (§1)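 NCI-60 panel screen: cells seeded at 5000 to 40000 per well according to doubling time, 24 h before drug addition at various concentrations. A time-zero plate was TCA-fixed at drug addition. After 48 h drug exposure, growth was read by sulforhodamine B staining. Percent growth = [(Ti − Tz)/(C − Tz)] × 100, and GI50 is the concentration at which this equals 50.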

[1] = Antiproliferative activity against human patient-derived TMZ-resistant GBM cells with MGMT negative P3R cell assessed as inhibition of cell growth measured after 72 hrs by CCK8 method; format: functional, cell-based
Procedure, shortened: (§2)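 Cell lines from ATCC or from patient surgical specimens (P1S, P3, P3R), kept in DMEM with 10% FBS and 1% penicillin/streptomycin at 37°C, 5% CO₂. P3R medium also held 50 μM TMZ. Cells were seeded at 2×10³/well 24 h before compound, then exposed 72 h.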

[2] = biological target: T1, Amine oxidase [flavin-containing] A (Mus musculus, UniProt Q64133); assay: Inhibition of MAO A in mouse GL26 cells preincubated for 20 mins followed by 14C-labeled 5-hydroxytryptamine addition and measured after 20 mins by scintillation counter analysis; format: cell-based
T1 sequence (Q64133 whole entry): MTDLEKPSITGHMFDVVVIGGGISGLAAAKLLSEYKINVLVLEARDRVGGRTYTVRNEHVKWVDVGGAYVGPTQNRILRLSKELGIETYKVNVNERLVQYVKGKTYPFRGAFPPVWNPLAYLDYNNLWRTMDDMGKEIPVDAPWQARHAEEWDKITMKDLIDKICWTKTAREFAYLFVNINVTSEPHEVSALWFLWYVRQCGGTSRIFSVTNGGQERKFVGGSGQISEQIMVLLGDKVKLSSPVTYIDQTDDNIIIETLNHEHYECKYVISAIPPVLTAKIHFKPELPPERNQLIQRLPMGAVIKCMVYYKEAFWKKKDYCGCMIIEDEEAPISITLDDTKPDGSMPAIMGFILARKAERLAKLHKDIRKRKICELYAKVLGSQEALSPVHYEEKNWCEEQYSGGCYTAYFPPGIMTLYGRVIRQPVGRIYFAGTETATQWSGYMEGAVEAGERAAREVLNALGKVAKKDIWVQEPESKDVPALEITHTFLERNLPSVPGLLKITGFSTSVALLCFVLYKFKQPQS

HCT-116 [3] = assay: Growth inhibition of human HCT-116 cells incubated for 48 hrs by SRB assay; format: functional; procedure, shortened: as §1
[4] = Antiproliferative activity against human patient-derived P3 cell assessed as inhibition of cell growth measured after 72 hrs by CCK8 method; format: functional, cell-based; procedure, shortened: as §2
[5] = Antiproliferative activity against human patient-derived, TMZ-resistant and concurrent chemo-radiotherapy (CCRT)-resistant P1S cell assessed as inhibition of cell growth measured after 72 hrs by CCK8 method; format: functional, cell-based; procedure, shortened: as §2
[6] = Antiproliferative activity against human U373 MG cells assessed as inhibition of cell growth measured after 72 hrs by CCK8 method; format: functional, cell-based, U-373MG ATCC; procedure, shortened: as §2
U-251 [7] = assay: Upregulation of HSP70 expression in human Temozolomide-resistant U-251 cells incubated for 24 hrs by Western blot analysis; format: functional, cell-based; details: dose 0.1-3 µM
[8] = Antiproliferative activity against mouse GL26 cells assessed as inhibition of cell growth measured after 48 hrs by MTT assay; format: functional, cell-based; details: GL26, 48 h
Procedure, shortened: (§3)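 Cells plated at 5×10³ per well 24 h before compound and grown in DMEM with 10% FBS at 37°C, 5% CO₂. After 48 h exposure, the medium was replaced with 0.5 mg/mL MTT for 3 h. Formazan was dissolved in DMSO and read at 570 nm.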

SNB-75 = assay: Growth inhibition of human SNB-75 cells incubated for 48 hrs by SRB assay; format: functional; procedure, shortened: as §1
U-251 [9] = assay: Antiproliferative activity against human Temozolomide-resistant U-251 cells assessed as inhibition of cell growth measured after 48 hrs by MTT assay; format: functional, cell-based; details: U-251, 48 h; procedure, shortened: as §3
RPMI-8226 = assay: Growth inhibition of human RPMI-8226 cells incubated for 48 hrs by SRB assay; format: functional; procedure, shortened: as §1
SF-295 = assay: Growth inhibition of human SF-295 cells incubated for 48 hrs by SRB assay; format: functional; procedure, shortened: as §1
A 172 = assay: Antiproliferative activity against human A-172 cells assessed as inhibition of cell growth measured after 72 hrs by CCK8 method; format: functional, cell-based; details: A 172, 72 h; procedure, shortened: as §2
SF-268 = assay: Growth inhibition of human SF-268 cells incubated for 48 hrs by SRB assay; format: functional; procedure, shortened: as §1
U-251 [10] = assay: Growth inhibition of human U-251 cells incubated for 48 hrs by SRB assay; format: functional; procedure, shortened: as §1
[11] = biological target: Heat shock protein HSP 90-alpha (Homo sapiens, UniProt P07900); assay: Inhibition of human recombinant HSP90alpha preincubated for 30 mins followed by FITC-GM addition and mesured after 3 hrs by fluorescence polarization assay
GL26 [12] = assay: Downregulation of IFN-gamma induced PD-L1 expression in mouse GL26 cells incubated for 24 hrs by flow cytometry analysis; format: functional, cell-based
Procedure, shortened: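 GL26 cells at 3.6 × 10⁵ per well were treated at various concentrations with or without 10 ng/mL IFN-γ for 24 h. Cells were stained with goat anti-PD-L1 for 1 h in PBS/0.05% BSA, then FITC donkey anti-goat for 1 h, and read by flow cytometry. MFI was normalised to the secondary-antibody-only isotype control and expressed as an MFI ratio.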

SF-539 = assay: Growth inhibition of human SF-539 cells incubated for 48 hrs by SRB assay; format: functional; procedure, shortened: as §1
SW-620 = assay: Growth inhibition of human SW-620 cells incubated for 48 hrs by SRB assay; format: functional; procedure, shortened: as §1
[13] = Antitumor activity against mouse GL26 cells xenografted in C57BL/6J mouse model assessed as tumor growth inhibition at 25 mg/kg, ip administered daily for 3 days followed by every 3 days for 14 days by caliper method relative to control; format: functional; details: GL26, 336 h, time 14 day, read-out: TGI
Procedure, shortened: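 Male C57BL/6J mice aged 8-9 weeks received 2 × 10⁵ GL26 cells subcutaneously in the lower back. From day 9 after implantation, once tumours were palpable, 25 mg/kg was given i.p. daily for 3 days and then every 3 days over 14 days. Caliper volume was length × width² ÷ 2. TGI% was taken relative to the mean tumour size of the vehicle group.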

GL26 [14] = assay: Upregulation of HSP70 expression in mouse GL26 cells incubated for 24 hrs by Western blot analysis; format: functional, cell-based; details: dose 0.1-3 µM
LN-229 = assay: Antiproliferative activity against human LN-229 cells assessed as inhibition of cell growth measured after 72 hrs by CCK8 method; format: functional, cell-based; details: LN-229, 72 h; procedure, shortened: as §2
U-251 [15] = assay: Downregulation of HER2 expression in human Temozolomide-resistant U-251 cells incubated for 24 hrs by Western blot analysis; format: functional, cell-based; details: dose 0.1-3 µM
NCI-H522 = assay: Growth inhibition of human NCI-H522 cells incubated for 48 hrs by SRB assay; format: functional; procedure, shortened: as §1
A549 = assay: Growth inhibition of human A549 cells incubated for 48 hrs by SRB assay; format: functional; procedure, shortened: as §1
GL26 [16] = assay: Downregulation of Akt phosphorylation expression at Ser 473 residues in mouse GL26 cells incubated for 24 hrs by Western blot analysis; format: functional, cell-based; details: dose 0.1-3 µM
T98G = assay: Antiproliferative activity against human T98G cells assessed as inhibition of cell growth measured after 72 hrs by CCK8 method; format: functional, cell-based; procedure, shortened: as §2
HCT-116 [17] = assay: Downregulation of PD-L1 expression in human HCT-116 cells; format: functional, cell-based
Procedure, shortened: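 HCT116 cells at 3 × 10⁵ per well were treated at various concentrations with or without 20 ng/mL IFN-γ for 48 h. Cells were stained with mouse anti-PD-L1 for 1 h in PBS/0.05% BSA, then FITC goat anti-mouse for 1 h. Surface FITC mean fluorescence intensity was measured by flow cytometry.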

U-251 [18] = assay: Downregulation of Akt phosphorylation expression at Ser 473 residues in human Temozolomide-resistant U-251 cells incubated for 24 hrs by Western blot analysis; format: functional, cell-based; details: dose 0.1-3 µM
GL26 [19] = assay: Downregulation of HER2 expression in mouse GL26 cells incubated for 24 hrs by Western blot analysis; format: functional, cell-based; details: dose 0.1-3 µM
NCI-H460 = assay: Growth inhibition of human NCI-H460 cells incubated for 48 hrs by SRB assay; format: functional; procedure, shortened: as §1
U-87 MG = assay: Antiproliferative activity against human U-87 MG cells assessed as inhibition of cell growth measured after 72 hrs by CCK8 method; format: functional, cell-based, U-87MG ATCC; procedure, shortened: as §2
K562 = assay: Growth inhibition of human K562 cells incubated for 48 hrs by SRB assay; format: functional; procedure, shortened: as §1
U-251 [20] = assay: Downregulation of Akt phosphorylation expression at Ser 473 residues in human Temozolomide-resistant U-251 cells at 0.1 to 3 uM incubated for 24 hrs by Western blot analysis; format: functional, cell-based; details: dose 0.1-3 µM
Procedure, shortened: (§4)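 GL26 and U251R cells were seeded at 3 × 10⁵ per well 24 h ahead, then treated in compound-containing medium for 24 h. Cells were washed twice in ice-cold PBS and lysed in RIPA buffer (150 mM NaCl, 1% Triton X-100, 0.5% deoxycholate, 0.1% SDS, 50 mM Tris pH 8.0) plus protease inhibitors. Lysate was cleared at 4°C, protein was quantified by BCA, and western blotting followed.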

GL26 [21] = assay: Downregulation of IFN-gamma induced PD-L1 expression in mouse GL26 cells at 20 uM incubated for 24 hrs by flow cytometry analysis; format: functional, cell-based
Procedure, shortened: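 GL26 cells were seeded at 3.6 × 10⁵ per well and exposed to compound, with or without 10 ng/mL IFN-γ, for 24 h. Cells were stained with goat anti-PD-L1 for 1 h, then FITC donkey anti-goat for 1 h. Surface FITC was read by flow cytometry, and MFI was normalized to the secondary-only control as an MFI ratio.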

GL26 [22] = assay: Downregulation of Akt phosphorylation expression at Ser 473 residues in mouse GL26 cells at 0.1 to 3 uM incubated for 24 hrs by Western blot analysis; format: functional, cell-based; details: dose 0.1-3 µM; procedure, shortened: as §4
GL26 [23] = assay: Antitumor activity against mouse GL26 cells xenografted in C57BL/6J mouse model assessed as tumor growth inhibition at 10 mg/kg, ip administered daily for 14 days by caliper method; details: time 14.0 day

C#CCN(C)CCCOc1ccc(N(CC)C(=O)c2cc(C(C)C)c(O)cc2O)cc1Cl
GI50 (SNB-19): 0.44 µM | pIC50 [1]: 5.84 | pIC50 [2]: 5.34 | GI50 (HCT-116 [3]): 0.08 µM | pIC50 [4]: 5.53 | pIC50 [5]: 6.17 | pIC50 [6]: 6.05 | Activity (U-251 [7]): Dose-Dependent Effect | pIC50 [8]: 6.31 | GI50 (SNB-75): 0.86 µM | pIC50 (U-251 [9]): 6.59 | GI50 (RPMI-8226): 0.33 µM | GI50 (SF-295): 0.32 µM | pIC50 (A 172): 6.05 | GI50 (SF-268): 1.43 µM | GI50 (U-251 [10]): 0.37 µM | pIC50 [11]: 7.80 | Activity (GL26 [12]): Dose-Dependent Effect | GI50 (SF-539): 0.31 µM | GI50 (SW-620): 0.24 µM | inhibition in vivo at 25 mg/kg [13]: 59.8% | Activity (GL26 [14]): Dose-Dependent Effect | pIC50 (LN-229): 6.51 | Activity (U-251 [15]): Dose-Dependent Effect | GI50 (NCI-H522): 0.07 µM | GI50 (A549): 0.14 µM | Activity (GL26 [16]): Dose-Dependent Effect | pIC50 (T98G): 6.34 | Activity (HCT-116 [17]): Active | Activity (U-251 [18]): Dose-Dependent Effect | Activity (GL26 [19]): Dose-Dependent Effect | GI50 (NCI-H460): 0.05 µM | pIC50 (U-87 MG): 6.44 | GI50 (K562): 0.07 µM

C#CCN(C)CCCOc1ccc(Cl)cc1Cl [CLORGILINE]
Activity (U-251 [20]): Active | Activity (GL26 [21]): Active | pIC50 [8]: < 4.00 | Activity (GL26 [22]): Active | Activity (GL26 [23]): inactive

C#CCN(C)CCCOc1cccc(N(C)C(=O)c2cc(C(C)C)c(O)cc2O)c1Cl
pIC50 [2]: < 5.00
